Compound activity (PubChem)
PGE2 EP2 inh = EP2 receptor (human) inhibition | C6 glioma cells expressing human EP2, cAMP TR-FRET; cells stimulated with saturating PGE2 | inhibition, % at 25 µM | 260,000 tested, 0.52% active | AID 1422;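 active means percent inhibition above 40 after rounding to a whole number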;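 further: rat C6 glioma host cells with rolipram phosphodiesterase inhibitor present; the protocol text gives 20 µM as final concentration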
NPY-Y1 antag = antagonists of human neuropeptide Y receptor Y1; AID 1040; P25929; HEK293-CNG Y1 cells, membrane potential fluorescence; NPY at EC95, then isoproterenol; inhibition, % at 3.6 µM; 200,000 tested, 1% active;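 active means inhibition above the campaign mean inhibition of all tested compounds plus 3 SD, cut at about 20% in these data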;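 further: 0% = DMSO wells given NPY plus isoproterenol and 100% = isoproterenol alone without NPY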
Target sequence (P25929 whole entry, looked up): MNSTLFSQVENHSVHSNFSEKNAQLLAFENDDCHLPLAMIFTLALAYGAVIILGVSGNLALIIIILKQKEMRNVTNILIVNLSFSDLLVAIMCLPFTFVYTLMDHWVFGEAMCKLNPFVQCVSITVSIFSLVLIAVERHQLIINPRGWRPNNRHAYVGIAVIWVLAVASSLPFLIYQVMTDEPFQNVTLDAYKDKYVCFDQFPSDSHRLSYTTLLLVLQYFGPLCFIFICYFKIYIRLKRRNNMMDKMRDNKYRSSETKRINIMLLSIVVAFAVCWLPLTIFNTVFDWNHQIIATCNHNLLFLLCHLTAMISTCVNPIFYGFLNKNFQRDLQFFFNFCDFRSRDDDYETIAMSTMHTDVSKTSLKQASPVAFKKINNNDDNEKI
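Material: Y1- and CNG-channel-expressing HEK293 cells / Probe or stimulus: NPY 25 nM then isoproterenol 1 µM plus Ro 20-1724 25 µM / Doses: 3.6 µM single dose, DMSO 0.4% / Schedule: compound incubation 1 h at room temperature, readout 45 min post-stimulation / Signal: membrane potential fluorescence / Benchmarks: isoproterenol-only wells as full block versus NPY-plus-isoproterenol wells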
NPY-Y2 antag = NPY-Y2 (human) receptor antagonism. AID 793. inhibition, % at 2.7 µM. P49146. 140,000 tested, 0.99% active. NPY-Y2 expressing cells, antagonist mode; in the data active means inhibition above about 17%;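 further: 0% = vehicle with agonist challenge and 100% = reference antagonist with challenge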
NPY-Y2 PAM-ag = potentiates or activates human NPY-Y2 receptor | cells expressing NPY-Y2, potentiator/agonist read-out | activation, % at 3.6 µM | 220,000 tested, 0.45% active | AID 1359; in the data active means activation above about 27%;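 further: cells stimulated with NPY near EC25 plus isoproterenol at EC100; 0% = vehicle plus submaximal agonist and 100% = vehicle plus saturating agonist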
NPY-Y1 PAM-ag = potentiators or agonists of human neuropeptide Y receptor Y1 | activation, % at 3.6 µM | P25929 | 220,000 tested, 0.37% active | NPY-Y1 expressing cells, potentiator/agonist activation; in the data active means activation above about 33%, passing the limit was not always enough;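 further: cells stimulated with NPY at EC10 then isoproterenol at EC100; 0% = low agonist plus stimulus and 100% = saturating agonist plus stimulus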
EP2 modulator = modulators of human EP2 prostaglandin E2 receptor. P43116. EP2-expressing cells, cAMP HTRF FRET, PGE2 co-stimulation. induction, % at 25 µM. 260,000 tested, 0.83% active. AID 940;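 active means compounds whose cAMP rise, as percent of the full-agonist control response, exceeds 60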;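 further: rat C6 glioma line stably carrying human EP2 under a CMV promoter; the protocol text gives 20 µM as final concentration; 100% = response of wells given 1 µM PGE2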
EP2 confirm = human EP2 receptor cAMP induction, negative in counter-screens; shares compounds with EP2 modulator; 1,300 tested, 47% active; calls only at 20 µM (by protocol); C6 glioma EP2 cells, cAMP HTRF induction; plus low (about EC15) PGE2 agonist;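 active means cAMP induction above 50% in the main assay while under 30% in all four parallel counter assays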;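 further: rat C6 glioma cells stably expressing human EP2 receptor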
* = called active by the depositor; i = inactive; / = no result shown; + = active, no number. The list is not random: actives were taken first. Their share in the collection is about 2.8%.

SMILES	PGE2 EP2 inh	NPY-Y1 antag	NPY-Y2 antag	NPY-Y2 PAM-ag	NPY-Y1 PAM-ag	EP2 modulator	EP2 confirm
O=[N+]([O-])c1ccc(Cl)c2c1C1C=CCC1C(c1ccccn1)N2 (stereo not drawn)	11	-1	/	8	15	75*	+
Cc1ccc2nc(-c3ccncc3)cc(-c3ccccc3)c2c1	2	4	5	-14	-35	92*	+
COc1ccc2oc(=O)c(-c3csc(Nc4cccc(O)c4)n3)cc2c1	32	1	0	5	-16	-48	/
O=C(CSc1ncnc2c1oc1ccccc12)Nc1ccccc1F	15	1	6	-5	-4	76*	i
Cc1ccc(C)c2[nH]c(=O)c(CN(Cc3ccco3)S(=O)(=O)c3cccc(C(F)(F)F)c3)cc12	11	/	/	/	/	0	/
N#C/C(=N\Nc1ccc([N+](=O)[O-])cc1)C(=N)N1CCOCC1	3	/	/	-1	-1	-15	/
Cc1cc(C)c(S(=O)(=O)N(C)CC(=O)N2CCc3ccccc3C2)c(C)c1	7	/	/	/	/	-16	/
Cc1ccc(S(=O)(=O)N(CC(=O)N=Nc2c(O)[nH]c3ccccc23)c2ccc(C)c(C)c2)cc1	10	-2	2	13	-2	67*	+
CCC(=O)Oc1ccc2c(C)cc(=O)oc2c1C(=O)c1ccccc1	2	-2	2	-7	-20	69*	i
Cc1ccccc1Cn1c(Cc2ccccc2)nc2ccccc21	7	15	5	1	-13	71*	+
COc1cccc(C2(NC(=O)c3csc(C(C)=O)c3)CCCC2)c1	3	/	/	/	/	-34	/
COc1cc2cc(CN(Cc3cccs3)Cc3nnnn3C3CCCC3)c(=O)[nH]c2cc1OC	14	/	/	/	/	10	/
COc1ccc(CN(Cc2ccc(CN3CCOCC3)o2)CC2CCCO2)cc1 (stereo not drawn)	4	/	/	/	/	1	/
c1ccc(Nc2nc(N3CCCCC3)nc(N3CCNCC3)n2)cc1	28	5	7	0	-2	7	/
COC(=O)c1c(-c2ccc(F)cc2)csc1NC(=O)C1CCCO1 (stereo not drawn)	5	-5	/	-5	-20	66*	i
OCC1(Cc2ccc(Cl)cc2)CCN(Cc2ccccc2F)CC1	8	13	/	-29	-27	7	/
CC(=O)n1cc(N(C(=O)CCl)c2ccccc2)c2ccccc21	4	/	/	12	16	4	/
CCCn1c(C)nc2c(c1=O)c1nc3ccccc3nc1n2CCC1=CCCCC1	7	-1	8	-7	-26	72*	i
COc1ccc(C2CC(C(F)(F)F)n3nc(C(N)=O)c(Cl)c3N2)cc1OC (stereo not drawn)	4	2	1	9	7	75*	i
Nc1nc(-c2ccccn2)nc(N)c1Cc1c(F)cccc1Cl	5	3	/	1	2	-33	/
Cc1cc(C(=O)COC(=O)c2ccccc2O)c(C)n1Cc1cccs1	2	12	13	-7	-6	14	/
O=C1NN(c2ccc(Cl)c(Cl)c2)C(=O)/C1=C/c1cccc(OC(=O)c2cccs2)c1	9	5	2	-3	22	-7	/
COc1ccc(Oc2cc(C(F)(F)F)nc(N(C)C)n2)cc1	7	-3	/	-2	6	65*	i
COc1ccc(C(=O)Nc2cc(C)nn2-c2nc3ccccc3[nH]2)c(OC)c1	7	1	/	-12	-26	70*	+
CCOC(=O)c1sc(NC(=O)c2ccc(C)cc2C)c(C#N)c1C	10	/	/	/	/	0	/
COc1ccc(C(=O)CSc2nc3sc4c(c3c(=O)[nH]2)CCCC4)cc1	12	/	/	/	/	-105	/
COc1ccc(C(=O)C[n+]2cc(-c3ccc(OC)cc3)n3c2CCCC3)cc1	3	1	/	-1	4	-25	/
Cn1c(=O)sc2cc(S(=O)(=O)N3CCCC(CN4CCOCC4)C3)ccc21 (stereo not drawn)	4	/	/	/	/	9	/
O=C1NC(=O)C(CC(=O)N(Cc2ccco2)C2(C(=O)NC3CCCC3)CCCCC2)N1 (stereo not drawn)	/	1	6	9	-20	18	/
CCCn1c(=N)c(C(=O)NCCN2CCOCC2)cc2c(=O)n3cc(C)ccc3nc21	13	/	/	/	/	-12	/
